Our source for the cytotoxicity values is ChEMBL document CHEMBL4513216, “Probing the Open Global Health Chemical Diversity Library for Multistage-Active Starting Points for Next-Generation Antimalarials” (ACS Infect Dis, 2020).

A short description of this data set: Toxicity liver stage against HepG2, at 10uM. The format is cell-based. Further details: test concentration 10 uM, cell line HepG2-A16-CD81EGFP. The note with it: human, HepG2-A16-CD81EGFP cells; read-out: INHIBITION
In short, it runs like this:
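Uninfected HepG2-A16-CD81EGFP cells, 3 × 10^3 per well, 1536-well, plated on prespotted compound at 10 μM final, parasite-free screening media added to match infected plates; puromycin 10 μM positive, DMSO 0.5% negative; run in parallel with 48 h PbLuc assay at 37 °C, 5% CO2; viability by CellTiter-Glo luminescence, normalized to controls.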
Regarding `Cc1ccc(C#N)c(N2CCC3(CCC(=O)N(CC(N)=O)C3)CC2)n1`, the cytotoxicity at 10 µM is 0.845%.

Consider `Fc1ccc(Nc2ccc(C3CCN(Cc4ncc[nH]4)CC3)nc2)nc1`, for which the cytotoxicity at 10 µM is -1.85%.

Turning to `CCOc1ccc(Cl)c(C(=O)N2CCCC(c3cc(C)[nH]n3)C2)n1` (stereo unspecified), the cytotoxicity at 10 µM came out at 8.83%.

For the molecule `CC(C(=O)N1CCN(Cc2ccncc2)CC1)n1cncn1` (stereo unspecified), the cytotoxicity at 10 µM is -4.73%.

Regarding `CCc1nc(CCn2ccnc2-c2nccn2C)no1`, the cytotoxicity at 10 µM is -50.2%.

For the molecule `CC(NCc1ccccn1)c1ccc(N2CCN(C)CC2)c(F)c1` (stereo unspecified), the cytotoxicity at 10 µM was -7.85%.

Turning to `N#Cc1cccc(OCCCN2CCN(C(=O)c3ccoc3)CC2)c1`, the cytotoxicity at 10 µM was 3.57%.

Take `CN1CCN(C=C2N=C(c3cc(-c4ccccc4F)n[nH]3)ON2)CC1`: the cytotoxicity at 10 µM is -4.92%.

Take `CN(Cc1ccccc1)c1ncccc1CNC1CCSCC1`: the cytotoxicity at 10 µM is -2.84%.

Consider `c1csc(CN2CCC3(CCCN(c4nncs4)C3)C2)n1` (stereo unspecified), for which the cytotoxicity at 10 µM was -144%.

As to `CN1CCC(c2n[nH]c3ncccc23)C1` (stereo unspecified), the cytotoxicity at 10 µM is -20.1%.

Consider `COC(=O)CN(Cc1ccccc1C)C(=O)COCC1CC1`, for which the cytotoxicity at 10 µM stood at 6.87%.

`O=C(NCC1CC1)[C@@H]1CCO[C@@H]2CCN(Cc3ccc(F)cc3)C[C@H]21`: the cytotoxicity at 10 µM was found to be 1.42%.

Consider `NC(=O)NC(=O)C(c1ccccc1)N1CCN(Cc2ccccc2)CC1` (stereo unspecified), for which the cytotoxicity at 10 µM is -5.68%.

Turning to `COc1cccc2c1OCC(C(=O)N1CCN(S(=O)(=O)N(C)C)CC1)C2` (stereo unspecified), the cytotoxicity at 10 µM amounted to 3.47%.

As to `CCS(=O)(=O)CC(C)N(C)C(=O)COc1ccccc1C#N` (stereo unspecified), the cytotoxicity at 10 µM is -3.51%.

Regarding `O=C(c1ccco1)N1C[C@H]2CCCN(CC3CC3)[C@H]2C1`, the cytotoxicity at 10 µM is 2.36%.

For the molecule `CC(C)(CO)CCCNC(=O)NC1(c2ccccc2F)CC1`, the cytotoxicity at 10 µM stood at 9.08%.

Regarding `CCN1C(=O)C(c2ccccc2)CC12CCN(Cc1cccnc1)CC2` (stereo unspecified), the cytotoxicity at 10 µM stood at 4.65%.

For `CCOc1ccc(NC2CCN(C(C)C)C2=O)cn1` (stereo unspecified), the cytotoxicity at 10 µM was -17%.

Regarding `CN(C)C(=O)CN1CCCC1c1nc(N)ncc1-c1ccc(F)cc1` (stereo unspecified), the cytotoxicity at 10 µM is -8.94%.

On to `COCCC1(C(=O)O)CCCN(Cc2ccccc2OCCO)C1` (stereo unspecified), for which the cytotoxicity at 10 µM was -40.9%.

In the case of `CC(C)CC(C)N(C)C(=O)CCn1cccn1` (stereo unspecified), the cytotoxicity at 10 µM was determined as 0.395%.

With `CC(C)(C)c1cc(=O)n2c(n1)SCC(C(=O)NCc1cccs1)C2` (stereo unspecified), the cytotoxicity at 10 µM was determined as 12.9%.

With `O=C1CC2(CCN(CC3CC3)C2)CN1c1cccnc1` (stereo unspecified), the cytotoxicity at 10 µM was -1.18%.

For `CC(=O)NCCCSCCOc1cccc(C#N)c1`, the cytotoxicity at 10 µM is 11.4%.

For `Cc1ccc(C)c2c(C)c(C(=O)NCC[S+](C)[O-])[nH]c12` (stereo unspecified), the cytotoxicity at 10 µM came out at 3.03%.

For `Cc1cc(C)nc(NCCCC(=O)NCCn2ccc3ccccc32)n1`, the cytotoxicity at 10 µM was -0.1%.

For `CC(C)NC(=O)N1CCc2nc(C(=O)NCc3ccccc3)sc2CC1`, the cytotoxicity at 10 µM was 4.17%.

Consider `O=C1O[C@@H]2CN(c3ccc(Cl)cn3)C[C@@H]2N1CCc1ccc(F)cc1`, for which the cytotoxicity at 10 µM is -2.77%.

On to `Cc1ncsc1-c1ccn(CC(=O)Nc2cnn(C)n2)n1`, for which the cytotoxicity at 10 µM stood at 93.8%.

`Cc1cccnc1N1CCN(Cc2cc(O)c3cccc(F)c3n2)CC1`: the cytotoxicity at 10 µM was found to be 2.2%.

Turning to `CCOc1cc2c(cc1C(=O)O)CCC2`, the cytotoxicity at 10 µM was -18.6%.

For the molecule `CC(C)CNS(=O)(=O)c1ccc(C(=O)N(C)CCc2cn[nH]c2)cc1`, the cytotoxicity at 10 µM was 4.48%.

As for `CS(=O)(=O)CCN1CCN(c2ccc(Cl)cn2)CC1`, the cytotoxicity at 10 µM amounted to 4.13%.

For the molecule `Cc1c(C(=O)NCCC(=O)N2CCCC2)oc2c(F)cccc12`, the cytotoxicity at 10 µM turned out to be 5.87%.

For the molecule `CC1CN(c2ncccc2C(=O)N[C@@H]2CCCc3ccccc32)CCN1` (stereo partly specified), the cytotoxicity at 10 µM is 10.7%.

For `COCCN1CCC(CN(C)c2ncnc3c2c(C)nn3C)C1` (stereo unspecified), the cytotoxicity at 10 µM was -5.16%.

As to `O=C(O)c1cc(-c2ccn(CC3CC3)n2)n2ccccc12`, the cytotoxicity at 10 µM turned out to be 13.2%.

Take `Cc1cc(C2CCCN(CCCS(=O)(=O)c3ccccc3)C2)n[nH]1` (stereo unspecified): the cytotoxicity at 10 µM is -7.64%.

On to `Cc1noc([C@@H]2C[C@H]3CN(Cc4ccc5c(c4)OCO5)C[C@H]3O2)n1`, for which the cytotoxicity at 10 µM is -113%.

As for `Cc1ccccc1C1CCN(C(=O)CCNS(C)(=O)=O)C1` (stereo unspecified), the cytotoxicity at 10 µM was -1.03%.

Turning to `Cc1cccc(CN(C(=O)CCn2cncn2)C(C)C)c1`, the cytotoxicity at 10 µM came to 8.32%.

As to `Cc1noc(C)c1CNC(=O)c1cn(CCC2CCCCN2)nn1` (stereo unspecified), the cytotoxicity at 10 µM is 0.872%.

As for `CC(C)NC(=O)c1ccc2c(c1)C(c1nc[nH]n1)CN2C` (stereo unspecified), the cytotoxicity at 10 µM is -141%.

In the case of `Oc1nnc(-c2cccs2)c2sc(N3CCCCC3)nc12`, the cytotoxicity at 10 µM was 7.52%.

For `CNC(=O)[C@H]1C[C@@H]2CN(C(=O)c3occc3C)C[C@@H]2N1S(C)(=O)=O`, the cytotoxicity at 10 µM is -2.95%.

For `COc1cc(NCc2ccccc2-n2cncn2)nc(N)n1`, the cytotoxicity at 10 µM is -11%.

On to `CCOC1CC2(CCN(Cc3nccn3C)CC2)C1`, for which the cytotoxicity at 10 µM was -144%.

Take `OCc1cnc(Nc2ccccc2)nc1`: the cytotoxicity at 10 µM amounted to 11.3%.

In the case of `CC(C)C(=O)N1CCc2nc(C(=O)Nc3cccnc3)sc2CC1`, the cytotoxicity at 10 µM was determined as 12.5%.

Regarding `CNC(=O)c1cc2c(nc1NCC(C)C)CCN(C)CC2`, the cytotoxicity at 10 µM was -153%.

As for `CCC(CC)n1ncc(C(=O)NS(=O)(=O)c2ccsc2)c1C`, the cytotoxicity at 10 µM was -3.01%.

On to `COc1ccc(C(CC(=O)O)NC(=O)CCc2cccs2)cc1OC` (stereo unspecified), for which the cytotoxicity at 10 µM was -6.33%.

For the molecule `O=C1CCC(C(=O)Nc2ccc(=O)n(Cc3ccc(Cl)c(Cl)c3)c2)N1` (stereo unspecified), the cytotoxicity at 10 µM was -8.47%.

As to `COCCN(C)Cc1cc(Cl)ccc1OCC(O)CN1CCCCCC1` (stereo unspecified), the cytotoxicity at 10 µM is 1.76%.

With `COC(=O)c1ccn(CC(=O)Nc2nn(CC3CC3)c3ccccc23)n1`, the cytotoxicity at 10 µM worked out at 4.95%.

Take `c1cnn(CC2CN(Cc3nc(-c4ccoc4)no3)CCO2)c1` (stereo unspecified): the cytotoxicity at 10 µM is -23.8%.

In the case of `CS(=O)(=O)Cc1noc(CN2CCc3c(Cl)cccc3C2)n1`, the cytotoxicity at 10 µM was -4.07%.

For `O=C(NCCCn1ccnn1)C1CCCN(C2CCCC2)C1` (stereo unspecified), the cytotoxicity at 10 µM was -6.03%.

Take `COc1cc(CNc2nc(C(F)(F)F)no2)cc(OC)c1OC`: the cytotoxicity at 10 µM is 1.66%.

Take `CCSCCNc1nc(-c2ccccn2)nc2c1c(C)nn2C`: the cytotoxicity at 10 µM turned out to be 6.35%.

As to `COC(=O)c1cccn1C1CCN(Cc2ccccc2)CC1`, the cytotoxicity at 10 µM is -12%.

`CNS(=O)(=O)c1ccc(CN2CCCC2c2ccc(F)cc2)cc1` (stereo unspecified): the cytotoxicity at 10 µM came out at 11.6%.

As to `COC1CCN(c2ccc(NC(=O)C3CC3)cc2C(F)(F)F)CC1`, the cytotoxicity at 10 µM was 39.5%.

Consider `CCCC(=O)N1CCC(c2nc(O)c3c(n2)CCN(C2CCCC2)C3)C1` (stereo unspecified), for which the cytotoxicity at 10 µM was found to be 9.34%.

`Cc1nsc(NC(=O)NC2(CN3CCCCC3)CCCCC2)n1`: the cytotoxicity at 10 µM came out at 10.6%.

As to `CC(=O)N1CCN(C(=O)CNc2ccc3ncsc3c2)CC1`, the cytotoxicity at 10 µM was -2.01%.

Take `CCn1ncc(Cl)c1CN(C)C(=O)CCn1ncc(Br)c1C`: the cytotoxicity at 10 µM is 2.93%.

As for `OC(CNC1CCSCC1)c1cccc(OCc2ccccc2)c1` (stereo unspecified), the cytotoxicity at 10 µM was found to be 8.22%.

For `CC(=O)Nc1ccc(/C=C/c2ncc(C(=O)O)s2)cc1`, the cytotoxicity at 10 µM is -3.54%.

Turning to `CNC(=O)c1cc(-c2ccccc2)nc2ncnn12`, the cytotoxicity at 10 µM is -4.66%.

For the molecule `CC(=O)c1ccc(NC(=O)C(C)Cn2cc(Br)cn2)cc1` (stereo unspecified), the cytotoxicity at 10 µM stood at 0.88%.

For `COc1cccc(COCC(=O)N2CCCC(c3nncn3C)C2)c1` (stereo unspecified), the cytotoxicity at 10 µM was -6.36%.

With `CN(Cc1noc(C2CC2)n1)C1CCN(Cc2nc(C3CC3)no2)C1` (stereo unspecified), the cytotoxicity at 10 µM is -1.57%.

`Cc1cc(Cn2cc(C(C)Cc3ccc4c(c3)OCO4)nn2)n[nH]1` (stereo unspecified): the cytotoxicity at 10 µM was determined as 5.92%.

As to `O=C(c1cc[nH]n1)N1CCC(c2cc(Nc3ccccn3)n[nH]2)CC1`, the cytotoxicity at 10 µM is -37.1%.

Take `Cc1cc(NC2CC3(CCN(Cc4csc(C)n4)C3)C2)ncn1` (stereo unspecified): the cytotoxicity at 10 µM was -2.34%.

On to `COC[C@@H]1CCC[C@@]12CN(C(=O)N1CCCC1)CCO2`, for which the cytotoxicity at 10 µM is -101%.

As for `CCN(CC)Cc1cc(C(=O)N2CC[C@@]3(O)CCCC[C@H]3C2)c(C)o1`, the cytotoxicity at 10 µM was found to be 2.93%.

On to `O=C(NCCn1cccc1)C1CCCOC1` (stereo unspecified), for which the cytotoxicity at 10 µM stood at 3.03%.

`Cc1cccnc1C(=O)N1CCCCC1c1[nH]ncc1S(C)(=O)=O` (stereo unspecified): the cytotoxicity at 10 µM was determined as 5.92%.

`CCc1nc(CN(C)c2nccc(N3CCCC(O)C3)n2)no1` (stereo unspecified): the cytotoxicity at 10 µM was 0.324%.

On to `COCCN1C(=O)[C@@H]2CC[C@H]1CN(Cc1nnc(-c3ccccc3)o1)C2`, for which the cytotoxicity at 10 µM was -4.94%.

As for `Cn1ncc2c1NC(=O)CSC2c1ccccc1Cl` (stereo unspecified), the cytotoxicity at 10 µM turned out to be 5.81%.

As for `Cc1cccc(N2CCN(CCNC(=O)C(C)n3cncn3)CC2)c1` (stereo unspecified), the cytotoxicity at 10 µM is -1.91%.

Turning to `Cc1cc(-c2cnc(N3CCN(C)CC3)nc2C(C)C)on1`, the cytotoxicity at 10 µM is -5.97%.

Regarding `CS(=O)(=O)CCOCCNc1ccc(Br)cn1`, the cytotoxicity at 10 µM was -4.71%.

In the case of `O=C1CC2(CCCNC2)C(=O)N1Cc1cccc(Cl)c1` (stereo unspecified), the cytotoxicity at 10 µM is -1.19%.

Take `CCN1CCO[C@@H]2CN(C(=O)COC3CCCC3)C[C@@H]2C1`: the cytotoxicity at 10 µM amounted to 4.32%.

Take `CN(C)CCN1CCN(CC2CC2)c2ncccc2C1`: the cytotoxicity at 10 µM is -3.03%.

With `CN1C(=O)CCc2cc(NC(=O)C3CC3)ccc21`, the cytotoxicity at 10 µM was determined as 0.696%.

`Cc1ccc(S(=O)(=O)N2C[C@H]3C[C@H](NC(=O)c4cscn4)[C@H]3C2)cc1`: the cytotoxicity at 10 µM is 12%.

Take `CNC(=O)c1ccc(-n2c(COCC(=O)O)nc3c(C)cccc32)o1`: the cytotoxicity at 10 µM is -3.33%.

Consider `CN1CCCCC(C2CCN(S(=O)(=O)c3cn(C)cn3)CC2)C1=O` (stereo unspecified), for which the cytotoxicity at 10 µM was determined as 3.13%.

`CS(=O)(=O)CCN(CCc1cccc(F)c1)C1CC1`: the cytotoxicity at 10 µM is 11.4%.
